Experimental data from ChEMBL document CHEMBL1134361, “C-Isoprenylation of flavonoids enhances binding affinity toward P-glycoprotein and modulation of cancer cell chemoresistance” (J Med Chem, 2001).

Legend:
[1] = Hydrophobicity index was determined in C18 reverse phase silica gel 20 * 20 cm plates in methanol:water (8:2).; format: ADME
[2] = Partition coefficient (logP); format: physicochemical; conditions: octanol/water
Procedure, shortened: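 Log P estimated by extrapolation from a log P vs R_M calibration curve built with quercetine and platanetine data.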

[3] = tested on: K562; test: Relative daunomycin accumulation was determined in PgP-positive leukemic K562/R7 cells with daunomycin at a concentration of 10 uM; format: functional, Homo sapiens
Procedure, shortened: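 K562/R7 human leukemic cells with high Pgp (1 million/mL RPMI 1640) incubated 1 h at 37 °C with 10 µM daunomycin (final), with or without 10 µM modulator. Cells washed three times in ice-cold PBS, kept on ice, intracellular drug fluorescence read by flow cytometry. Fluorescence shift expressed relative to that of 2 µM cyclosporin A reference. Duplicates, at least three experiments.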

[4] = Direct binding to PgP recombinant cytosolic domain was measured by percent maximal quenching of the intrinsic fluorescence.; format: ADME; conditions: cytosol
Procedure, shortened: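 Recombinant C-terminal cytosolic NBD2 of Pgp at 0.5 µM in 20 mM potassium phosphate pH 6.8 with 0.5 M NaCl, 20% glycerol and 0.01% heptylcarbamoyl glucopyranoside detergent, 25 °C. Excitation at 295 nm, emission scanned 310–360 nm and integrated, buffer-corrected. Ligand added stepwise up to 20 µM. Inner-filter correction used N-acetyltryptophanamide. Curve fitting gave K_D and percent maximal quenching.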

[5] = Effect of Chrysin Alkylation on the Binding to PgP Cytosolic Domain.; format: ADME
Procedure, shortened: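 Recombinant Pgp C-terminal cytosolic domain NBD2 (0.5 µM) in 20 mM potassium phosphate pH 6.8 with 0.5 M NaCl, 20% glycerol and 0.01% heptylcarbamoyl glucoside, 25 °C. Ligand titrated in aliquots up to 20 µM. Tryptophan fluorescence (ex 295 nm, em 310–360 nm) integrated; inner-filter corrected with N-acetyltryptophanamide. Curve fit gave KD and percent maximal quenching.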

SMILES	Hydrophobicity index [1]	logP [2]	Delta Fmax [4] [%]	Kd [5] [nM]	Relative daunomycin accumulation [3]
Cc1c(O)cc2oc(-c3ccccc3)cc(=O)c2c1O	0.512	5.85	46.6	3100	0.2
CC(C)=CCc1c(O)cc2oc(-c3ccccc3)cc(=O)c2c1O	0.812	6.15	83.4	300	0.83
CC(C)c1c(O)cc2oc(-c3ccccc3)cc(=O)c2c1O	0.608	5.95	39	210	0.24
O=c1cc(-c2ccccc2)oc2c(Cc3ccccc3)c(O)c(Cc3ccccc3)c(O)c12	1.06	6.41	40.9	36	0.39
CC(C)Oc1cc(O)c2c(=O)cc(-c3ccccc3)oc2c1	0.898	6.24	53.2	1320	0.3
O=c1cc(-c2ccccc2)oc2cc(OCc3ccccc3)cc(O)c12	1.076	6.42	29.3	68	0.27
O=c1cc(-c2ccccc2)oc2c(Cc3ccccc3)c(O)cc(O)c12	0.754	6.1	99.1	990	0.25
CC(C)Oc1c(C(C)C)c(O)c2c(=O)cc(-c3ccccc3)oc2c1C(C)C	1.479	6.84	38.4	33	0.29
CC(C)=CCC/C(C)=C\Cc1c(O)cc(O)c2c(=O)cc(-c3ccccc3)oc12	1.35	6.71	67	25	0.9
CC(C)Oc1cc2oc(-c3ccccc3)cc(=O)c2c(O)c1C(C)C	1.248	6.6	44.5	280	0.29
CC(C)=CCc1c(O)cc(O)c2c(=O)cc(-c3ccccc3)oc12	0.853	6.2	81	280	1.52

Further molecules by falling Kd [5], results first:

Hydrophobicity index [1]	logP [2]	Delta Fmax [4] [%]	Kd [5] [nM]	SMILES	Relative daunomycin accumulation [3]
0.358	5.7	94.6	13100	O=c1cc(-c2ccccc2)oc2cc(O)cc(O)c12 [CHRYSIN]	0.2
0.719	6.06	68.1	6300	COc1cc(O)c2c(=O)cc(-c3ccccc3)oc2c1 [TECHTOCHRYSIN]	0.23
0.842	6.18	57.3	1300	COc1cc2oc(-c3ccccc3)cc(=O)c2c(O)c1C	0.3
0.754	6.1	72.4	340	O=c1cc(-c2ccccc2)oc2cc(O)c(Cc3ccccc3)c(O)c12	0.09
1.288	6.64	48.2	45	CC(C)=CCC/C(C)=C\Cc1c(O)cc2oc(-c3ccccc3)cc(=O)c2c1O	0.81
1.296	6.56	21.5	15	CC(C)=CCc1c(O)c(CC=C(C)C)c2oc(-c3ccccc3)cc(=O)c2c1O	0.84
